Data as given in ChEMBL document CHEMBL4038284, “Synthesis of novel quinoline-based 4,5-dihydro-1H-pyrazoles as potential anticancer, antifungal, antibacterial and antiprotozoal agents” (Eur J Med Chem, 2017).
The source made the active and inactive calls. The calls are words filed in the database; no cut-off is given here.

Experiments:
[1] = system: HOP-92; test: Growth inhibition of human HOP92 cells at 10 uM incubated for 48 hrs by sulforhodamine B assay; assay type: functional, cell-based
Summary of the method: (§1)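 NCI 60-line panel, single 10 μM dose. Cells were grown in RPMI-1640 with 5% FBS and 2 mM L-glutamine and pre-incubated 24 h before compound addition (DMSO stock). Exposure was 48 h at 37 °C, 5% CO2. Cells were fixed with cold TCA (10% final), stained with 0.4% SRB, bound dye dissolved in 10 mM Tris base, A515 read. Growth was taken relative to time-zero and untreated control plates.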

[2] = system: A549; test: Growth inhibition of human A549/ATCC cells at 10 uM incubated for 48 hrs by sulforhodamine B assay; assay type: functional, cell-based
Summary of the method: (§2)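 NCI 60-cell-line screen at a single 10 µM dose. Cells in RPMI-1640 with 5% FBS and 2 mM L-glutamine, pre-incubated 24 h, then treated for 48 h at 37 °C. TCA fixation, sulforhodamine B staining, absorbance at 515 nm. Percentage growth calculated against time-zero and untreated controls.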

[3] = system: SN12C; test: Growth inhibition of human SN12C cells at 10 uM incubated for 48 hrs by sulforhodamine B assay; assay type: functional, cell-based
Summary of the method: (§3)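 NCI-60 single-dose screen at 10 µM for 48 h. Cells were grown in RPMI-1640 with 5% FBS and 2 mM L-glutamine and preincubated 24 h before compound. Time-zero plates were TCA-fixed at compound addition. After exposure, cells were TCA-fixed, stained with SRB and read at 515 nm. Percentage growth was calculated against time-zero and untreated-control absorbances.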

[4] = system: Staphylococcus aureus; test: Antibacterial activity against vancomycin-intermediate Staphylococcus aureus after 24 hrs by resazurin dye based microdilution assay; assay type: functional
Summary of the method: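 MIC taken as the lowest concentration giving visible inhibition and/or by resazurin (1 mg/mL). Gentamicin was the control. Run in duplicate, repeated at least three times.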

[5] = system: SF-539; test: Growth inhibition of human SF539 cells at 10 uM incubated for 48 hrs by sulforhodamine B assay; assay type: functional, cell-based; summary of the method: as §1
[6] = system: Cryptococcus neoformans; test: Antifungal activity against Cryptococcus neoformans ATCC 32264 incubated for 48 hrs under dark condition by broth microdilution method; assay type: functional; conditions: ATCC 32264, 48 h
Summary of the method: (§4)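 CLSI M27-A3 broth microdilution in RPMI-1640, DMSO ≤1%, compounds at 250-0.98 µg/mL final. Inoculum 1-5 × 10^3 CFU/mL. Incubated 48 h at 30 °C in a moist dark chamber, read at OD405. MIC80 and MIC50 taken from % inhibition dose-response curves (mean ± SEM, triplicate). Amphotericin B was the positive control.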

[7] = system: Candida albicans; test: Growth inhibition of Candida albicans ATCC 10231 at 3.4 ug/ml incubated for 48 hrs under dark condition by broth microdilution method relative to control; assay type: functional; conditions: ATCC 10231, 48 h, read-out: GI
[8] = system: M14; test: Growth inhibition of human M14 cells at 10 uM incubated for 48 hrs by sulforhodamine B assay; assay type: functional, cell-based; summary of the method: as §1
[9] = system: COLO 205; test: Growth inhibition of human COLO205 cells at 10 uM incubated for 48 hrs by sulforhodamine B assay; assay type: functional, cell-based; summary of the method: as §2
[10] = system: HOP-62; test: Growth inhibition of human HOP62 cells at 10 uM incubated for 48 hrs by sulforhodamine B assay; assay type: functional, cell-based; summary of the method: as §2
[11] = system: Candida albicans; test: Antifungal activity against Candida albicans ATCC 10231 incubated for 48 hrs under dark condition by broth microdilution method; assay type: functional; conditions: ATCC 10231, 48 h; summary of the method: as §4
[12] = system: U-251; test: Growth inhibition of human U251 cells at 10 uM incubated for 48 hrs by sulforhodamine B assay; assay type: functional, cell-based; summary of the method: as §3
[13] = system: NCI-H522; test: Growth inhibition of human NCI-H522 cells at 10 uM incubated for 48 hrs by sulforhodamine B assay; assay type: functional, cell-based; summary of the method: as §1
[14] = system: Staphylococcus aureus; test: Antibacterial activity against methicillin-resistant Staphylococcus aureus ATCC 43300 after 24 hrs by resazurin dye based microdilution assay; assay type: functional; conditions: ATCC 43300, 24 h
Summary of the method: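 Broth microdilution in Mueller Hinton broth, inoculum 5 × 10^5 – 8 × 10^5. Compound stocks diluted in MHB with 5% DMSO and 0.1% Tween 80. Incubation 24 h at 35-37 °C. MIC is the lowest concentration with visible growth inhibition and/or by resazurin (1 mg/mL) read-out. Gentamicin as control. Run in duplicate, replicated at least three times.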

[15] = system: KM12; test: Growth inhibition of human KM12 cells at 10 uM incubated for 48 hrs by sulforhodamine B assay; assay type: functional, cell-based; summary of the method: as §1
[16] = system: Candida albicans; test: Growth inhibition of Candida albicans ATCC 10231 at 125 ug/ml incubated for 48 hrs under dark condition by broth microdilution method relative to control; assay type: functional; conditions: ATCC 10231, 48 h, read-out: GI
Summary of the method: (§5)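 CLSI M27-A3 broth microdilution in RPMI-1640, DMSO ≤1%. Inoculum 1-5 × 10^3 CFU/mL. Incubated 48 h at 30 °C, dark. % inhibition = 100 − (OD405 test − sterility control)/(OD405 growth control − sterility control), with growth and sterility control wells. Triplicate.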

[17] = system: LOX IMVI; test: Growth inhibition of human LOXIMVI cells at 10 uM incubated for 48 hrs by sulforhodamine B assay; assay type: functional, cell-based; summary of the method: as §1
[18] = system: Neisseria gonorrhoeae; test: Antibacterial activity against beta lactamase positive Neisseria gonorrhoeae ATCC 31426 by oxidase test; assay type: functional
Summary of the method: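 Agar dilution MIC on GC agar with 1% isovitalex containing increasing compound concentrations. Plates inoculated with about 1×10^4 CFU (5 µL). MIC is the lowest concentration that inhibited growth, with growth confirmed by oxidase test. Run in duplicate, repeated at least three times.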

[19] = system: TK-10; test: Growth inhibition of human TK10 cells at 10 uM incubated for 48 hrs by sulforhodamine B assay; assay type: functional, cell-based; summary of the method: as §3
[20] = system: MDA-MB-468; test: Growth inhibition of human MDA-MB-468 cells at 10 uM incubated for 48 hrs by sulforhodamine B assay; assay type: functional, cell-based; summary of the method: as §1
[21] = system: Malme-3M; test: Growth inhibition of human MALME-3M cells at 10 uM incubated for 48 hrs by sulforhodamine B assay; assay type: functional, cell-based; summary of the method: as §1
[22] = system: MOLT-4; test: Growth inhibition of human MOLT4 cells at 10 uM incubated for 48 hrs by sulforhodamine B assay; assay type: functional, cell-based; summary of the method: as §1
[23] = system: SK-OV-3; test: Growth inhibition of human SKOV3 cells at 10 uM incubated for 48 hrs by sulforhodamine B assay; assay type: functional, cell-based; summary of the method: as §3
[24] = system: HCT-116; test: Growth inhibition of human HCT116 cells at 10 uM incubated for 48 hrs by sulforhodamine B assay; assay type: functional, cell-based; summary of the method: as §2
[25] = system: Cryptococcus neoformans; test: Growth inhibition of Cryptococcus neoformans ATCC 32264 at 31.25 ug/ml incubated for 48 hrs under dark condition by broth microdilution method relative to control; assay type: functional; conditions: ATCC 32264, 48 h, read-out: GI; summary of the method: as §5
[26] = system: Candida albicans; test: Growth inhibition of Candida albicans ATCC 10231 at 15.62 ug/ml incubated for 48 hrs under dark condition by broth microdilution method relative to control; assay type: functional; conditions: ATCC 10231, 48 h, read-out: GI; summary of the method: as §5
[27] = system: Cryptococcus neoformans; test: Growth inhibition of Cryptococcus neoformans ATCC 32264 at 15.62 ug/ml incubated for 48 hrs under dark condition by broth microdilution method relative to control; assay type: functional; conditions: ATCC 32264, 48 h, read-out: GI; summary of the method: as §5
[28] = system: SK-MEL-28; test: Growth inhibition of human SK-MEL-28 cells at 10 uM incubated for 48 hrs by sulforhodamine B assay; assay type: functional, cell-based; summary of the method: as §3
[29] = system: SNB-75; test: Growth inhibition of human SNB75 cells at 10 uM incubated for 48 hrs by sulforhodamine B assay; assay type: functional, cell-based; summary of the method: as §3

SMILES: Clc1ccc(C2=NN(c3cc(Cl)cc(Cl)c3)C(c3cccc(Nc4ccnc5cc(Cl)ccc45)c3)C2)cc1 (stereo unspecified)
- growth inhibition (GI) [1]: inactive
- growth inhibition (GI) [2]: inactive
- growth inhibition (GI) [3]: inactive
- MIC [4]: > 1000 µg/mL
- growth inhibition (GI) [5]: inactive
- MIC50 [6]: ≥ 250 µg/mL
- MIC80 [6]: ≥ 250 µg/mL
- inhibition of growth at 3.4 µg/mL [7]: 1.64%
- growth inhibition (GI) [8]: inactive
- growth inhibition (GI) [9]: inactive
- growth inhibition (GI) [10]: inactive
- MIC50 [11]: ≥ 250 µg/mL
- MIC80 [11]: ≥ 250 µg/mL
- growth inhibition (GI) [12]: inactive
- growth inhibition (GI) [13]: inactive
- MIC [14]: > 1000 µg/mL
- growth inhibition (GI) [15]: inactive
- inhibition of growth at 125 µg/mL [16]: 31.5%
- growth inhibition (GI) [17]: inactive
- MIC [18]: > 1000 µg/mL
- growth inhibition (GI) [19]: inactive
- growth inhibition (GI) [20]: inactive
- growth inhibition (GI) [21]: inactive
- growth inhibition (GI) [22]: inactive
- growth inhibition (GI) [23]: inactive
- growth inhibition (GI) [24]: inactive
- inhibition of growth at 31.25 µg/mL [25]: 0%
- inhibition of growth at 15.62 µg/mL [26]: 10.8%
- inhibition of growth at 15.62 µg/mL [27]: 0%
- growth inhibition (GI) [28]: inactive
- growth inhibition (GI) [29]: inactive
